The values below come from ChEMBL document CHEMBL2034931, “Discovery of Novel Small Molecule Mer Kinase Inhibitors for the Treatment of Pediatric Acute Lymphoblastic Leukemia” (ACS Med Chem Lett, 2012).

Broadly, the IC50 is the midpoint of a concentration-inhibition curve. A lower IC50 goes with greater potency in that assay. For orientation: inhibition means the share of the control response that was lost under treatment. What is called Vdss is a proportionality between amount in the body and measured concentration, not a real space. Low readings indicate little distribution into tissue, high ones wide distribution into tissue.

Series [1] deals with T1, Tyrosine-protein kinase Mer (Homo sapiens, UniProt Q12866).
T1 sequence (Q12866 whole entry): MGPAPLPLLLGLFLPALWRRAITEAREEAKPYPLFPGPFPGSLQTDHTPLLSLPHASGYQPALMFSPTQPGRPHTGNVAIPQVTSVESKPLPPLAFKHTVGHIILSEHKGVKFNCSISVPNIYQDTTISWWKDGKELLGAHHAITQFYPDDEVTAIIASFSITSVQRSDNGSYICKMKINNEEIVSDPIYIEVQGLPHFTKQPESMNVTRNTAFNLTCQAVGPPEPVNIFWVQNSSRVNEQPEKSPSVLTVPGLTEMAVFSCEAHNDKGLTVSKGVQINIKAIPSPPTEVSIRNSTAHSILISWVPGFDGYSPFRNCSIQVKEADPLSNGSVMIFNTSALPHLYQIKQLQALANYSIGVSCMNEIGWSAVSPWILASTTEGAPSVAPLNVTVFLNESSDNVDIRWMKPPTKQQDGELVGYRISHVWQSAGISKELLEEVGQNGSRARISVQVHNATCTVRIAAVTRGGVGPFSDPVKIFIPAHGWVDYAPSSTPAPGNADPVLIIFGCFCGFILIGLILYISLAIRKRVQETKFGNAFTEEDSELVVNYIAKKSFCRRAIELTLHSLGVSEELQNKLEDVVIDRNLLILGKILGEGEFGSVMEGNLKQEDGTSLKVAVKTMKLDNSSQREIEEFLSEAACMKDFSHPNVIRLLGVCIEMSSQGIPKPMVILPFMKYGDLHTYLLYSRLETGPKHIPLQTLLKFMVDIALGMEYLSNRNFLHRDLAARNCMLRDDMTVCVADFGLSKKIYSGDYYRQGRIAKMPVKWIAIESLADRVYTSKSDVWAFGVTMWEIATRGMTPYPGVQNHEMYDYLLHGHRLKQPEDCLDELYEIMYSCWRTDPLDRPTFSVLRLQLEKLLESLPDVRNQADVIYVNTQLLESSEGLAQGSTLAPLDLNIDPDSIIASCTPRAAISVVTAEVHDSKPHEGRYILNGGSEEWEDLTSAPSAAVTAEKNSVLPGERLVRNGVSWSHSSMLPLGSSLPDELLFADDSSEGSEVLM
As to the kind of experiment: Inhibition of Mer expressed in Escherichia coli BL21 (DE3) cells using EFPIYDFLPAKKK-CONH2 as substrate after 180 mins by microfluid capillary electrophoresis assay.

For series [2], the target named is Receptor-type tyrosine-protein kinase FLT3 (Homo sapiens) (UniProt P36888). The series is described as follows: Inhibition of FLT3 at 10 times IC50 concentration after 90 mins in presence of ATP. The method in brief: (§1)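 Single-concentration screen across a kinase panel spanning the main kinase families, the TAM family and the related MET family. Each sample was run in duplicate, and the read-out was percent inhibition of kinase activity.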
Sequence of Receptor-type tyrosine-protein kinase FLT3 (Homo sapiens) (P36888 whole entry): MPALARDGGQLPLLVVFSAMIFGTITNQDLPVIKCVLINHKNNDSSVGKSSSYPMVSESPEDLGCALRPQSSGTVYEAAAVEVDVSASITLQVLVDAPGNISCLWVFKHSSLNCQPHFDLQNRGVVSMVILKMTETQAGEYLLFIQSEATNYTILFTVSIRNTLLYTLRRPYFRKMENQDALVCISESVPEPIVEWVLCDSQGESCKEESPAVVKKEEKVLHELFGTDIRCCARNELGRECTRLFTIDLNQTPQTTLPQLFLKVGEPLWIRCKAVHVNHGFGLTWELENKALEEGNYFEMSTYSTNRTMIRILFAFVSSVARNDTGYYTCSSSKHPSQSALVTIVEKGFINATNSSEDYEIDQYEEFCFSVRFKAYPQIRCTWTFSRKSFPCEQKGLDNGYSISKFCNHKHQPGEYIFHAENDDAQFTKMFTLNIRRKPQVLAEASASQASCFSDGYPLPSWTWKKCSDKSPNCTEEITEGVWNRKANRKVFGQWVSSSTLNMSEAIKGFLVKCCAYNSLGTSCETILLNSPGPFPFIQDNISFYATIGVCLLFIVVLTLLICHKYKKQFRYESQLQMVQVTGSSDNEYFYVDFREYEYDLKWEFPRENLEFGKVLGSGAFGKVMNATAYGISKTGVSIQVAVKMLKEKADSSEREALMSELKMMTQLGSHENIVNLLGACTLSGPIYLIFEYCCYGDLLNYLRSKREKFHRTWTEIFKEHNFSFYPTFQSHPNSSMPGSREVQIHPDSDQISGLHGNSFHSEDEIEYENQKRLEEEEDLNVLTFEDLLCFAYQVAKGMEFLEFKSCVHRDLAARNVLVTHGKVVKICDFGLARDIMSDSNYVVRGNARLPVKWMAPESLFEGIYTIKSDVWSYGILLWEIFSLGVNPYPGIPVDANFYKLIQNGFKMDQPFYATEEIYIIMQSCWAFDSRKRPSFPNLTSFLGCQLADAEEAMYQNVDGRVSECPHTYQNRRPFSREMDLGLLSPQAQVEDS

Series [3] deals with MAP kinase-activated protein kinase 2 (Homo sapiens) (UniProt P49137). As to the kind of experiment: Inhibition of MAPKAPK2 at 10 times IC50 concentration after 90 mins in presence of ATP. The essentials:
as §1

The target in series [4] is Proto-oncogene tyrosine-protein kinase receptor Ret (Homo sapiens) (UniProt P07949). As to the kind of experiment: Inhibition of Ret at 10 times IC50 concentration after 90 mins in presence of ATP. The method in brief:
as §1

The test system of series [5] is Proto-oncogene tyrosine-protein kinase receptor Ret (Homo sapiens), P07949 [Y791F]. The series is described as follows: Inhibition of Ret Y791F mutant at 10 times IC50 concentration after 90 mins in presence of ATP. The essentials:
as §1

Series [6] has as its target T2, Tyrosine-protein kinase receptor UFO (Homo sapiens, UniProt P30530).
T2 sequence (P30530 whole entry): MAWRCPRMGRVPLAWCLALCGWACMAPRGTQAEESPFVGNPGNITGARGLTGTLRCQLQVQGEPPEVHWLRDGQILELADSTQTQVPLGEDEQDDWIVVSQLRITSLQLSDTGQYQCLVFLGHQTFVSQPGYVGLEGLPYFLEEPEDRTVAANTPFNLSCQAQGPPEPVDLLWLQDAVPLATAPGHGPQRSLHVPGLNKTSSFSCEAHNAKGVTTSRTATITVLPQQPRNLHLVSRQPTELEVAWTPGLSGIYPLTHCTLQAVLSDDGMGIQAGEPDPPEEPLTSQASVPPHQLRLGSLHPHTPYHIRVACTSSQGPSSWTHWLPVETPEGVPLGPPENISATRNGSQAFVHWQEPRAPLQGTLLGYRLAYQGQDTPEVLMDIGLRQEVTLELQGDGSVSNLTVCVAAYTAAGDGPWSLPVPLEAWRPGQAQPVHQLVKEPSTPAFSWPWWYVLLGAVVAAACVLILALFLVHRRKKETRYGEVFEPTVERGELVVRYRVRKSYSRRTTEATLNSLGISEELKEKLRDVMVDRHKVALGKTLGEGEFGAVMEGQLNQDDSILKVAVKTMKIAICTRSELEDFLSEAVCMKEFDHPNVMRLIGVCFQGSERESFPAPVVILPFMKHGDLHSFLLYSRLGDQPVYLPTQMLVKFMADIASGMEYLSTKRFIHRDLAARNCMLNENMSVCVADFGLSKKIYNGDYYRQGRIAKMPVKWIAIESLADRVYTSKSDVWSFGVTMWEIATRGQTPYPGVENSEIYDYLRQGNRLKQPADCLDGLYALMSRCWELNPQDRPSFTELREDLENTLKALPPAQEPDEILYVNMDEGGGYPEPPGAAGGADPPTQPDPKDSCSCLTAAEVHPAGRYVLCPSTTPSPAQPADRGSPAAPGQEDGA
As to the kind of experiment: Inhibition of Axl using KKKKEEIYFFF-CONH2 as substrate after 180 mins by microfluid capillary electrophoresis assay.

Series [7] has as its target T3, Tyrosine-protein kinase receptor TYRO3 (Homo sapiens, UniProt Q06418).
T3 sequence (Q06418 whole entry): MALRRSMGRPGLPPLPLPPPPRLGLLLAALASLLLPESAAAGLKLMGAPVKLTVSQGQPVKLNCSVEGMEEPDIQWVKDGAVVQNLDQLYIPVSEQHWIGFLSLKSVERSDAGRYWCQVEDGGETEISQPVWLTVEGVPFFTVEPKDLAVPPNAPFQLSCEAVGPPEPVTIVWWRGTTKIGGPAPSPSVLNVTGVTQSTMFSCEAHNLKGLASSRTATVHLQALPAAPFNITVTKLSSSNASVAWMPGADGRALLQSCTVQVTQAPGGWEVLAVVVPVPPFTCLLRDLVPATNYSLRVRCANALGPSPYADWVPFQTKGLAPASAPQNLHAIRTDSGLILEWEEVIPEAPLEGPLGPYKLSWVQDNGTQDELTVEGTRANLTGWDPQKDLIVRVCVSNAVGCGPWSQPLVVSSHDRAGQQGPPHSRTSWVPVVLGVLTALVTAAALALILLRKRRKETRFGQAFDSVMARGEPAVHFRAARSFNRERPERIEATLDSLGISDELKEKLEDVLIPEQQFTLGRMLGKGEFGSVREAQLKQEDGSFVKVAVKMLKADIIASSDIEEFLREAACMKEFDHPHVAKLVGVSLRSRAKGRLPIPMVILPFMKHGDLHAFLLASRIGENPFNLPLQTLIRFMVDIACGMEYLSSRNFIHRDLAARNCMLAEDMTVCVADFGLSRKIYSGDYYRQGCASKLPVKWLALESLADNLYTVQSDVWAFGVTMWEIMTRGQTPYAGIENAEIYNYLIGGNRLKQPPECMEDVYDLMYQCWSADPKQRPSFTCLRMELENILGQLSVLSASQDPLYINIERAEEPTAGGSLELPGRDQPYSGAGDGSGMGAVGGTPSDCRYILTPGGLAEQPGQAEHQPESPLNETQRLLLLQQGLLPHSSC
The series is described as follows: Inhibition of Tyro3 using EFPIYDFLPAKKK-CONH2 as substrate after 180 mins by microfluid capillary electrophoresis assay.

For series [8], the system named is Mus musculus. As to the kind of experiment: Volume of distribution at steady state in Swiss mouse at 3 mg/kg, iv. It counts as ADME, organism-based. Details: dose 3 mg/kg, route intravenous. As to conditions: in vivo.
The test system of series [9] is Mus musculus. The series is described as follows: Oral bioavailability in Swiss mouse at 3 mg/kg. It counts as ADME, organism-based. The conditions noted are these: in vivo.

A value given as a limit tells only on which side of the number the result lay.

Sequence of MAP kinase-activated protein kinase 2 (Homo sapiens) (P49137 whole entry, looked up): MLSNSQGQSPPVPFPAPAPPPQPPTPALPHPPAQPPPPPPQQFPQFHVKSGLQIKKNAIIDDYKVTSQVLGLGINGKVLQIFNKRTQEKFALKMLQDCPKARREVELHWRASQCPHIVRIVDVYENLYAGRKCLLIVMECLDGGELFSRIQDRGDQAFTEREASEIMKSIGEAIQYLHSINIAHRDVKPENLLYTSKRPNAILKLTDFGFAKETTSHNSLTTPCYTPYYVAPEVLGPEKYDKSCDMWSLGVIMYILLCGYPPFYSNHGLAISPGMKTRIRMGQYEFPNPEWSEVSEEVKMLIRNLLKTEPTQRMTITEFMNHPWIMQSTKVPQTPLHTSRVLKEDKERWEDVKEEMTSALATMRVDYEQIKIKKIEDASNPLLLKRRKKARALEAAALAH
Sequence of Proto-oncogene tyrosine-protein kinase receptor Ret (Homo sapiens), P07949 [Y791F] (P07949 whole entry Y791F): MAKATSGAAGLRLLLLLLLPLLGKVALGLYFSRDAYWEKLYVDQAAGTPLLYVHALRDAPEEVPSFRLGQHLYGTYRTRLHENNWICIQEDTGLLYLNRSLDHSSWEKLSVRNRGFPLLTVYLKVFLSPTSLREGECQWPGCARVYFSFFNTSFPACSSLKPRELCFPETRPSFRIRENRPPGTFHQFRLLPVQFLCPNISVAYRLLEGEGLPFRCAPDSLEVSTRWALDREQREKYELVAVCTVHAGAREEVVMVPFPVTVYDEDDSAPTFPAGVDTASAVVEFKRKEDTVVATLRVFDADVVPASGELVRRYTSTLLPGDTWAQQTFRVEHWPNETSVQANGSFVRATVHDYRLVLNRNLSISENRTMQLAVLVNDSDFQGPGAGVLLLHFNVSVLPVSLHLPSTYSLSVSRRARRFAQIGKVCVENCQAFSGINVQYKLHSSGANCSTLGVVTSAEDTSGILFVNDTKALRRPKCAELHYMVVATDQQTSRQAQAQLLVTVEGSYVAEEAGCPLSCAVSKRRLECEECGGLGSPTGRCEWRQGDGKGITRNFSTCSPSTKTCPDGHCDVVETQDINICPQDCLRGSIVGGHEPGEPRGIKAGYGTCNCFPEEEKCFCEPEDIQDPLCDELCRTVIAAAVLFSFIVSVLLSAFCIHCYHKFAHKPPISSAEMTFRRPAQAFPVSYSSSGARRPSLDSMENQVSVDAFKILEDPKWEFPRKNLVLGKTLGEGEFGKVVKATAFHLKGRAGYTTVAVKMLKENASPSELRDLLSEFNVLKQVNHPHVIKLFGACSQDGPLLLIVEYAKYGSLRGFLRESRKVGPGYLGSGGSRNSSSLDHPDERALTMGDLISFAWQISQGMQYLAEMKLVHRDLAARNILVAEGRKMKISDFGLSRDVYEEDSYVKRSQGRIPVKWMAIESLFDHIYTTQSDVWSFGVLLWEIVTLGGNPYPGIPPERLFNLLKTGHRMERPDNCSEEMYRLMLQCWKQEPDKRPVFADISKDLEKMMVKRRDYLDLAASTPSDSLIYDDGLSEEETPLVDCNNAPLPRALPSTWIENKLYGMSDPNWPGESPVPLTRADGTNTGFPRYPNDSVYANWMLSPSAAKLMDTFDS
Sequence of Proto-oncogene tyrosine-protein kinase receptor Ret (Homo sapiens) (P07949 whole entry): as the sequence (P07949 whole entry Y791F) above, with F791Y counted along it

For `CC(C)n1cnc2c(Nc3cccc(Cl)c3)nc(NCCO)nc21`, the IC50 in [1] amounted to 11 µM.

Turning to `N[C@H]1CC[C@H](Cn2nc(-c3ccc(N4CCNCC4)cc3)c3cnc(NCCCc4ccccc4)nc32)CC1`, the inhibition is 82% in series [2], 94% in series [3], 79% in series [4] and 67% in [5].

Take `CNc1ncc2c(C(C)C)nn(C[C@@H]3CCCN3)c2n1`: the IC50 in [6] and in series [7] was more than 30 µM throughout.

For `CNc1ncc2c(C(C)C)nn(CC3CCNCC3)c2n1`, the IC50 in series [6] and in series [7] was more than 30 µM each time.

`CCCCNc1ncc2c(-c3ccc(F)cc3)nn(C[C@H]3CC[C@H](N)CC3)c2n1` [PYRAZOLOPYRIMIDINE]: the inhibition was 82% in series [2], 92% in [3], 59% in series [4] and 56% in series [5]. For the same molecule, the Vdss in the series on Mus musculus [8] was determined as 5.83 L/kg. The F with Mus musculus [9] turned out to be 57%.
